Assay results as given in ChEMBL document CHEMBL1629612, “Characterization and sequence analysis of extended-spectrum-{beta}-lactamase-encoding genes from Escherichia coli, Klebsiella pneumoniae, and Proteus mirabilis isolates collected during tigecycline phase 3 clinical trials” (2009).
≈ marks a conversion by molar mass, not a printed value.

How the values were obtained:
Type in all cases: functional
Klebsiella pneumoniae [1] = assay: Antimicrobial activity against Klebsiella pneumoniae expressing beta-lactamase SHV by Etest based on multiple determinants
Method in brief: (§1)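 Clinical isolates from tigecycline phase 3 trials were received as frozen primary cultures. Repeat isolates from one patient were riboprinted, and only the first of identical strains was kept. β-lactamase genes were assigned by PCR against control strains, plus isoelectric focusing. ESBL confirmation used Etest ESBL strips carrying ceftazidime or cefotaxime with clavulanic acid, read per the manufacturer's instructions.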

Escherichia coli [2] = assay: Antimicrobial activity against Escherichia coli expressing beta-lactamase CTX by Etest based on multiple determinants
Method in brief: (§2)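 Clinical isolates from tigecycline phase 3 trials were received as frozen primary cultures. Serial isolates from one patient were riboprinted, and only the first of identical strains was kept. β-Lactamase genes were assigned by PCR. ESBL confirmation used Etest ESBL strips carrying ceftazidime or cefotaxime, alone and combined with clavulanic acid, following the strip maker's instructions.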

Escherichia coli [3] = assay: Antimicrobial activity against Escherichia coli expressing beta-lactamase AmpC and extended-spectrum beta-lactamase by Etest; method in brief: as §2
Escherichia coli [4] = assay: Antimicrobial activity against Escherichia coli expressing beta-lactamase AmpC by Etest; method in brief: as §2
Klebsiella pneumoniae [5] = assay: Antimicrobial activity against Klebsiella pneumoniae extended-spectrum beta-lactamase producing isolate by Etest; method in brief: as §1
Klebsiella pneumoniae [6] = assay: Antimicrobial activity against Klebsiella pneumoniae expressing beta-lactamase SHV by Etest based on single determinant; method in brief: as §1
Escherichia coli [7] = assay: Antimicrobial activity against Escherichia coli expressing beta-lactamase CTX by Etest based on single determinant; method in brief: as §2
Klebsiella pneumoniae [8] = assay: Antimicrobial activity against Klebsiella pneumoniae expressing beta-lactamase CTX by Etest based on single determinant; method in brief: as §1
Klebsiella pneumoniae [9] = assay: Antimicrobial activity against Klebsiella pneumoniae expressing beta-lactamase CTX by Etest based on multiple determinants; method in brief: as §1
Proteus mirabilis [10] = assay: Antimicrobial activity against Proteus mirabilis expressing extended-spectrum beta-lactamase by Etest based on single determinant; method in brief: as §1
Escherichia coli [11] = assay: Antimicrobial activity against Escherichia coli expressing beta-lactamase SHV by Etest; method in brief: as §2
Proteus mirabilis [12] = assay: Antimicrobial activity against Proteus mirabilis extended-spectrum beta-lactamase producing isolate by Etest; method in brief: as §1
Proteus mirabilis [13] = assay: Antimicrobial activity against Proteus mirabilis expressing beta-lactamase AmpC by Etest; method in brief: as §1
Escherichia coli [14] = assay: Antimicrobial activity against Escherichia coli expressing beta-lactamase CTX and SHV by Etest; method in brief: as §2
Proteus mirabilis [15] = assay: Antimicrobial activity against Proteus mirabilis expressing extended-spectrum beta-lactamase by Etest based on multiple determinants; method in brief: as §1
Klebsiella pneumoniae [16] = assay: Antimicrobial activity against Klebsiella pneumoniae expressing extended-spectrum beta-lactamase and beta-lactamase AmpC by Etest; method in brief: as §2
Klebsiella pneumoniae [17] = assay: Antimicrobial activity against Klebsiella pneumoniae expressing beta-lactamase SHV and CTX by Etest; method in brief: as §1
Klebsiella pneumoniae [18] = assay: Antimicrobial activity against Klebsiella pneumoniae expressing beta-lactamase DHA by Etest; method in brief: as §2
Escherichia coli [19] = assay: Antimicrobial activity against Escherichia coli extended-spectrum beta-lactamase producing isolate by Etest; method in brief: as §2

Row | Structure (SMILES) | MIC (Klebsiella pneumoniae [1]) | MIC50 (Escherichia coli [2]) | MIC90 (Escherichia coli [2]) | MIC50 (Escherichia coli [3]) | MIC90 (Escherichia coli [3]) | MIC (Escherichia coli [4]) | MIC50 (Klebsiella pneumoniae [5]) | MIC90 (Klebsiella pneumoniae [5]) | MIC50 (Klebsiella pneumoniae [6]) | MIC90 (Klebsiella pneumoniae [6]) | MIC50 (Escherichia coli [7]) | MIC90 (Escherichia coli [7]) | MIC50 (Klebsiella pneumoniae [8]) | MIC90 (Klebsiella pneumoniae [8]) | MIC50 (Klebsiella pneumoniae [9]) | MIC90 (Klebsiella pneumoniae [9]) | MIC (Proteus mirabilis [10]) | MIC (Escherichia coli [11]) | MIC50 (Proteus mirabilis [12]) | MIC90 (Proteus mirabilis [12]) | other results
1 | CO/N=C(\C(=O)N[C@@H]1C(=O)N2C(C(=O)[O-])=C(C[N+]3(C)CCCC3)CS[C@H]12)c1csc(N)n1 [CEFEPIME] | 2 µg/mL (≈ 4.16 µM) | 16 µg/mL (≈ 33.3 µM) | > 16 µg/mL | 16 µg/mL (≈ 33.3 µM) | > 16 µg/mL | 2 µg/mL (≈ 4.16 µM) | 8 µg/mL (≈ 16.6 µM) | > 16 µg/mL | ≤ 2 µg/mL | > 16 µg/mL | 16 µg/mL (≈ 33.3 µM) | > 16 µg/mL | 16 µg/mL (≈ 33.3 µM) | > 16 µg/mL | 16 µg/mL (≈ 33.3 µM) | > 16 µg/mL | 1 µg/mL (≈ 2.08 µM) | 2 µg/mL (≈ 4.16 µM) | 2 µg/mL (≈ 4.16 µM) | > 16 µg/mL | MIC (Proteus mirabilis [13]): 2 µg/mL (≈ 4.16 µM); MIC50 (Escherichia coli [14]): 16 µg/mL (≈ 33.3 µM); MIC90 (Escherichia coli [14]): > 16 µg/mL; MIC (Proteus mirabilis [15]): 1 µg/mL (≈ 2.08 µM); MIC (Klebsiella pneumoniae [16]): 2 µg/mL (≈ 4.16 µM)
2 | CO/N=C(\C(=O)N[C@@H]1C(=O)N2C(C(=O)O)=C(COC(C)=O)CS[C@H]12)c1csc(N)n1 [CEFOTAXIME] | 2 µg/mL (≈ 4.39 µM) | > 32 µg/mL | > 32 µg/mL | > 32 µg/mL | > 32 µg/mL | 4 µg/mL (≈ 8.78 µM) | > 32 µg/mL | > 32 µg/mL | 16 µg/mL (≈ 35.1 µM) | > 32 µg/mL | > 32 µg/mL | > 32 µg/mL | > 32 µg/mL | > 32 µg/mL | > 32 µg/mL | > 32 µg/mL | 0.25 µg/mL (≈ 0.549 µM) | 4 µg/mL (≈ 8.78 µM) | 32 µg/mL (≈ 70.3 µM) | > 32 µg/mL | MIC50 (Klebsiella pneumoniae [17]): > 32 µg/mL; MIC90 (Klebsiella pneumoniae [17]): > 32 µg/mL; MIC (Klebsiella pneumoniae [18]): 2 µg/mL (≈ 4.39 µM); MIC50 (Escherichia coli [19]): > 32 µg/mL; MIC90 (Escherichia coli [19]): > 32 µg/mL; MIC (Proteus mirabilis [13]): 16 µg/mL (≈ 35.1 µM); MIC50 (Escherichia coli [14]): > 32 µg/mL; MIC90 (Escherichia coli [14]): > 32 µg/mL; MIC (Proteus mirabilis [15]): 8 µg/mL (≈ 17.6 µM); MIC (Klebsiella pneumoniae [16]): 1 µg/mL (≈ 2.2 µM)
3 | CC(C)(O/N=C(\C(=O)N[C@@H]1C(=O)N2C(C(=O)[O-])=C(C[n+]3ccccc3)CS[C@H]12)c1csc(N)n1)C(=O)O [CEFTAZIDIME] | 16 µg/mL (≈ 29.3 µM) | 32 µg/mL (≈ 58.5 µM) | 64 µg/mL (≈ 117 µM) | > 32 µg/mL | > 32 µg/mL | 4 µg/mL (≈ 7.32 µM) | 32 µg/mL (≈ 58.5 µM) | > 64 µg/mL | 8 µg/mL (≈ 14.6 µM) | > 64 µg/mL | 16 µg/mL (≈ 29.3 µM) | 64 µg/mL (≈ 117 µM) | 32 µg/mL (≈ 58.5 µM) | > 64 µg/mL | 32 µg/mL (≈ 58.5 µM) | > 64 µg/mL | 2 µg/mL (≈ 3.66 µM) | 16 µg/mL (≈ 29.3 µM) | 64 µg/mL (≈ 117 µM) | > 64 µg/mL | MIC50 (Klebsiella pneumoniae [17]): 64 µg/mL (≈ 117 µM); MIC90 (Klebsiella pneumoniae [17]): > 64 µg/mL; MIC (Klebsiella pneumoniae [18]): 64 µg/mL (≈ 117 µM); MIC50 (Escherichia coli [19]): 32 µg/mL (≈ 58.5 µM); MIC90 (Escherichia coli [19]): > 64 µg/mL; MIC (Proteus mirabilis [13]): 64 µg/mL (≈ 117 µM); MIC50 (Escherichia coli [14]): 16 µg/mL (≈ 29.3 µM); MIC90 (Escherichia coli [14]): 64 µg/mL (≈ 117 µM); MIC (Proteus mirabilis [15]): 2 µg/mL (≈ 3.66 µM); MIC (Klebsiella pneumoniae [16]): 4 µg/mL (≈ 7.32 µM)
4 | CO/N=C(\C(=O)N[C@@H]1C(=O)N2C(C(=O)O)=C(CSc3nc(=O)c(O)nn3C)CS[C@H]12)c1csc(N)n1 [CEFTRIAXONE] | 2 µg/mL (≈ 3.61 µM) | > 32 µg/mL | > 32 µg/mL | > 32 µg/mL | > 32 µg/mL | 4 µg/mL (≈ 7.21 µM) | > 32 µg/mL | > 32 µg/mL | 8 µg/mL (≈ 14.4 µM) | > 32 µg/mL | > 32 µg/mL | > 32 µg/mL | > 32 µg/mL | > 32 µg/mL | > 32 µg/mL | > 32 µg/mL | 1 µg/mL (≈ 1.8 µM) | 4 µg/mL (≈ 7.21 µM) | 8 µg/mL (≈ 14.4 µM) | 32 µg/mL (≈ 57.7 µM) | MIC50 (Klebsiella pneumoniae [17]): > 32 µg/mL; MIC90 (Klebsiella pneumoniae [17]): > 32 µg/mL; MIC (Klebsiella pneumoniae [18]): 1 µg/mL (≈ 1.8 µM); MIC50 (Escherichia coli [19]): > 32 µg/mL; MIC90 (Escherichia coli [19]): > 32 µg/mL; MIC (Proteus mirabilis [13]): 8 µg/mL (≈ 14.4 µM); MIC50 (Escherichia coli [14]): > 32 µg/mL; MIC90 (Escherichia coli [14]): > 32 µg/mL; MIC (Proteus mirabilis [15]): 2 µg/mL (≈ 3.61 µM); MIC (Klebsiella pneumoniae [16]): 2 µg/mL (≈ 3.61 µM)
